High-throughput results deposited in PubChem by Sanford-Burnham Center for Chemical Genomics.
Jurkat NFkB inh = lowers PMA/ionomycin-induced NF-kB signal in Jurkat cells; PMA/ionomycin-induced NF-kB luciferase reporter, luminescence; 330,000 tested, 0.53% active; AID 435003; inhibition, % at 4 µM; in the data active = inhibition above about 50%
697 NFkB inh = inhibitors of the PMA/ionomycin-induced NF-kB reporter in 697 B cells. 697 B-cell NF-kB luciferase reporter, 16 h. inhibition, % at 4 µM. 330,000 tested, 0.33% active; in the data active = inhibition above about 35%
UPR CHOP act = activators of apoptotic arm of unfolded protein response (CHOP); CHO-CHOP luciferase reporter, UPR activation, luminescence; percent of tunicamycin response over DMSO baseline; 330,000 tested, 0.34% active; activation, % at 10 µM;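 active = at 10 µM dose, activation of 40% or more, normalized to positive control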;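 note: 100% = tunicamycin at 10 µg/mL and 0% = DMSO alone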
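Assay system: CHO-CHOP cells, stable luciferase reporter of PERK-eIF2a-CHOP signalling / Buffer or medium: F12 plus 10% serum / Compound dosing: one dose, 10 µM in 0.5% DMSO / Times: 6 h compound treatment, 37 °C / Technique: luciferase luminescence / Read-out: % reporter activation, DMSO baseline versus tunicamycin full activation / Benchmarks: tunicamycin and DMSO controls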
CRFBP-R2 block = blocks CRF-induced signaling of the CRF-BP/CRF-R2 complex; HEK293 CRF-R2/CRF-BP, CRF-induced calcium fluorescence; inhibition, % at 11.8 µM; 350,000 tested, 0.59% active; AID 588475;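 active = inhibition of the ligand-induced calcium signal above about 50% at the single tested concentration, limit read from the data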
XBP1 UPR activ = activators of adaptive arm of unfolded protein response (XBP1). 330,000 tested, 0.33% active. CHO-XBP1 luciferase reporter, IRE1-XBP1 UPR activation, luminescence; percent of tunicamycin response, DMSO as zero. activation, % at 20 µM;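 active = versus positive control, 20 µM dose yields 30% or more activation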;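 note: 100% = tunicamycin at 10 µg/mL and 0% = DMSO only wells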
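incubation = overnight seeding at 37 °C, 6 h compound treatment at 37 °C | assay system = CHO-XBP1 cells stably carrying IRE1-XBP1-driven luciferase reporter | input = 1000 cells per well | detection = luciferase luminescence | dosing = single point, 20 µM final compound, 1% DMSO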
Numbers without * were called inactive; . = not tested or not shown. The list is not random: actives were taken first. Their share in the collection is about 1.8%.

SMILES	Jurkat NFkB inh	697 NFkB inh	UPR CHOP act	CRFBP-R2 block	XBP1 UPR activ
CCOC(=O)c1c(C)[nH]c(C(=O)NCCc2ccc(OC)c(OC)c2)c1C	-17	4	0	-4	4
COc1ccc(-c2cn3cc(C(F)(F)F)cc(Cl)c3n2)cc1	-80	-111	4	-12	-1
COc1cc(S(=O)(=O)N2CCC(c3nc4ccccc4s3)CC2)ccc1S(=O)(=O)NC1CCCC1	28	-30	-1	-31	-2
O=C(COC(=O)c1ccco1)Nc1ccc(N2CCOCC2)cc1	-2	-1	0	-7	0
Clc1ccc(-c2nnc(CSc3nnc(-c4cccs4)o3)o2)cc1	3	-17	3	54*	-2
CC1(C)Cc2c(sc(NC(=O)c3ccc(S(=O)(=O)N4CCCCCC4)cc3)c2C#N)C(C)(C)N1	9	-14	1	-43	-9
COc1ccc(/C=C2/SC(=O)N(NS(=O)(=O)c3ccccc3)C2=S)cc1OC	15	16	1	52*	-2
C=Cn1cc[n+](CC(=O)c2ccc(Cl)cc2)c1	-6	9	0	117*	-1
Cc1[nH]c2ccc(C(=O)OC(C)C(=O)NCc3ccccc3)cc2c1C (centres undefined)	49	-54	0	23	-1
Cc1ccccc1N=Nc1ccc(O)c2ncccc12	.	.	.	18	.
CCOC(=O)c1c(-c2ccc(OC)cc2)csc1NC(=O)CNCc1ccco1	13	-7	2	78*	1
COc1cc(NC(=O)CSc2nc3ccccc3n2-c2ccccc2)c(C)cc1[N+](=O)[O-]	-4	-8	-1	55*	-4
CC(=O)N1N=C(C)CC1c1ccc(OCc2ccccc2)cc1 (centres undefined)	-8	1	0	52*	-4
O=C(Cc1c(O)c2ccccc2[nH]c1=O)OC1CCCCC1	14	9	0	67*	2
O=C(NC(=S)Nc1c(Cl)ccc2nsnc12)c1ccccc1F	-7	-62	4	58*	0
Cc1ccc(C(=O)N2c3ccccc3N(Cc3ccccc3)C(=O)C2(C)C)cc1	10	-20	-2	52*	-6
CN(CC1CCOCC1)C(=O)CC1C(=O)NCCN1Cc1ccc(Cl)c(F)c1 (centres undefined)	-4	-22	0	79*	-1
O=C(CCOc1ccccc1)Nc1ccc([N+](=O)[O-])cc1	2	19	0	67*	-2
Cc1c(NC(=O)CN2C(=O)NC(C)(c3ccc(Cl)cc3)C2=O)c(=O)n(-c2ccccc2)n1C (centres undefined)	-3	13	5	-17	1
Cc1ccc(C(=O)N/N=C(/CC(=O)c2cccs2)C(F)(F)F)cc1	-9	-45	2	80*	1
CCOC(=O)C1(C(=O)OCC)CCN(S(=O)(=O)c2ccccc2)CC1	.	.	.	69*	.
CCN(CC)C(=O)[C@H]1C[C@H](CC(=O)NC/C=C(\C)CCC=C(C)C)C(=O)N2CCc3c([nH]c4ccc(Cl)cc34)[C@]12C	.	-21	5	75*	14
O=S(=O)(c1ccccc1)N1CCN(C/C=C/c2ccccc2)CC1	7	-5	0	-1	-5
CN(C)c1ncc(S(=O)(=O)c2ccc(Cl)cc2)c(-c2ccc(Cl)cc2Cl)n1	8	-14	0	56*	-1
CCOc1ccc(S(=O)(=O)c2c[nH]c3ccccc3c2=O)cc1	-16	-7	2	4	2
SMILES	Jurkat NFkB inh	697 NFkB inh	UPR CHOP act	CRFBP-R2 block	XBP1 UPR activ
CCOc1ccc(NC(=O)CCCN2C(=O)C(c3ccccc3)Oc3cccnc32)cc1 (centres undefined)	-1	2	-1	57*	8
O=C(NC1CCCCCC1)c1ccc(CS(=O)Cc2cccc(Cl)c2)o1 (centres undefined)	-8	10	0	12	-10
COc1ccc(-n2nc3cc(N)c(Br)cc3n2)cc1	31	-142	8	-10	8
CSc1ccc(C=NNc2ccc(S(=O)(=O)Nc3ccccc3C(=O)O)cc2[N+](=O)[O-])cc1	3	7	2	20	-1
O=c1cc(-c2ccccc2)ss1	.	.	.	90*	.
COc1ccc(C2Nc3ccccc3C(=O)N2c2ccccc2)cc1CSc1ccccn1 (centres undefined)	-5	-21	1	58*	0
O=S(=O)(NC(=S)NC1CCCCC1)c1ccc(Br)cc1	-11	-13	-2	56*	-5
COc1cc(CC(=O)Nc2cc(S(=O)(=O)N3CCOCC3)ccc2N2CCCC2)cc(OC)c1OC	.	.	.	0	.
CC/C(=N/Nc1cccc(Cl)c1)c1cnnc(SC)n1	-4	-24	-1	-13	-2
CCOC(=O)C1CCCN(S(=O)(=O)c2ccccc2)C1 (centres undefined)	2	8	1	78*	-2
O=C(Nc1nc2c(F)cc(F)cc2s1)c1ccc([N+](=O)[O-])o1	-31	-115	18	80*	8
CC(=O)N1CCN(S(=O)(=O)c2cccc(C(=O)N3CCN(S(=O)(=O)c4c(C)c(C)cc(C)c4C)CC3)c2)CC1	.	.	.	3	.
Nc1ncnc2nc(SCC(=O)Nc3ccccc3F)[nH]c12	5	5	1	7	-8
CS(=O)(=O)N1CCN(C(=O)COc2ccc3ccccc3c2)CC1	3	19	0	64*	0
CC(C)(C)c1cc(C(=O)NNC(=O)Nc2cccc(Cl)c2)n(Cc2ccccc2)n1	10	7	-1	51*	-2
COCC(=O)Nc1ncc(S(=O)(=O)c2ccc([N+](=O)[O-])cc2)s1	3	11	1	10	-1
CCOc1ccc(N2CC(C(=O)NCc3nnnn3-c3ccc(C)c(C)c3)CC2=O)cc1 (centres undefined)	6	-3	1	54*	-4
CC(C)(C)n1nc2c(c1NC(=O)Cc1ccccc1)CS(=O)(=O)C2	10	4	0	55*	-3
Cc1ccc(N2CC(C(=O)Nc3nnc(SCCN4CCOCC4)s3)CC2=O)cc1C (centres undefined)	-6	-2	1	-9	-6
Nc1nccnc1C(=O)OCC(=O)NCCc1ccc(Cl)cc1	-10	-21	1	-6	0
CN(Cc1cccc(F)c1)C(=O)C1CC(=O)N(Cc2ccco2)C1 (centres undefined)	.	.	.	-10	.
O=c1[nH]c(SCc2ccc(Cl)cc2)nc2ccccc12	0	-62	2	-11	-2
CC1CN(C(=O)C(C)OC(=O)c2ccc3ncsc3c2)CC(C)O1 (centres undefined)	-4	4	-1	3	-1
